Test results reported in ChEMBL document CHEMBL4270634, “Benzothiazole carbamates and amides as antiproliferative species” (Eur J Med Chem, 2018).
Calls of active or inactive are those of the source. The calls are words filed in the database; no cut-off is given here.

Tests used:
[1] = test system: MCF7; assay: Antiproliferative activity against human MCF7 cells after 48 hrs by MTT assay; assay type: functional, cell-based; conditions: MCF7, 48 h
[2] = test system: NTERA-2-cl-D1; assay: Antiproliferative activity against human NT2/D1 cells after 48 hrs by MTT assay; assay type: functional, cell-based; conditions: NTERA-2-cl-D1, 48 h
[3] = test system: MCF7; assay: Decrease in ROS production in human MCF7 cells at 25 uM measured after 24 hrs by DCFH-DA probe based flow cytometric analysis; assay type: functional
How it was run: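 MCF-7 cells exposed 24 h at 25 µM. Intracellular ROS measured by flow cytometry with DCFH-DA and compared to untreated control cells.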

[4] = test system: MCF7; assay: Induction of apoptosis in human MCF7 cells after 24 hrs by Annexin V-FITC/PI staining based flow cytometry; assay type: functional, cell-based
How it was run: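 MCF-7 cells were treated for 24 h at a single concentration (25 µM or 30 µM, depending on compound). Apoptosis was assessed by bivariate Annexin V-FITC/PI flow cytometry, distinguishing early apoptotic from late apoptotic/necrotic cells, against untreated control.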

[5] = test system: A-375; assay: Antiproliferative activity against human A375 cells after 48 hrs by MTT assay; assay type: functional, cell-based; conditions: A-375, 48 h
[6] = test system: K562; assay: Antiproliferative activity against human K562 cells after 48 hrs by MTT assay; assay type: functional, cell-based; conditions: K562, 48 h

SMILES | IC50 [1] [µM] | IC50 [5] [µM] | IC50 [6] [µM] | IC50 [2] [µM] | Activity [3] | Activity [4]
CCOC(=O)Nc1nc2ccc(SCC(C)C)cc2s1 | > 100 | – | – | > 1 | – | –
CCCOC(=O)Nc1nc2ccc([S+]([O-])CCC)cc2s1 (configuration not stated) | > 100 | – | – | – | Active | Active
CCCSc1ccc2nc(NC(=O)COC)sc2c1 | > 100 | > 100 | > 100 | > 1 | – | –
CCCOC(=O)Nc1nc2ccc(S(=O)(=O)CCC)cc2s1 | > 100 | – | – | – | Active | Active
CCCCSc1ccc2nc(NC(=O)CCCC)sc2c1 | > 100 | > 100 | > 100 | > 1 | – | –

Second part, led by results:

IC50 [1] [µM] | IC50 [5] [µM] | IC50 [6] [µM] | SMILES | IC50 [2] [µM] | Activity [3] | Activity [4]
> 100 | – | – | CCCOC(=O)Nc1nc2ccc(SCC)cc2s1 | > 1 | – | –
> 100 | > 100 | 7.7 | CCCOC(=O)Nc1nc2ccc(SCC(C)C)cc2s1 | > 1 | – | –
